Usually T/C stands for the ratio of treated to control.

Series [1] relates to P388. Put plainly: Antitumor activity against mouse P388 cells allografted in mouse at 50 mg/kg, ip. It counts as functional. To be noted: route intraperitoneal. The method, boiled down: (§1)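 P-388 lymphocytic leukemia in mice, run by NCI Division of Cancer Treatment standard protocol. Drug given intraperitoneally once daily on days 1-9, dose in mg/kg, with H2O, H2O + Tween 80 or saline as vehicle. Read-out is T/C = treated/control mean or median survival time × 100, and ≥125% counts as significant. Active results were repeated in at least one more experiment.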

The subject of series [2] is P388. Put plainly: Antitumor activity against mouse P388 cells allografted in mouse at 25 mg/kg, ip. The format is functional. To be noted: route intraperitoneal. The method, boiled down: as §1
For series [3], the system named is P388. Put plainly: Antitumor activity against mouse P388 cells allografted in mouse at 3.13 mg/kg, ip. The format is functional. To be noted: route intraperitoneal. The method in brief: as §1
Series [4] has as its system P388. Put plainly: Antitumor activity against mouse P388 cells allografted in mouse at 12.5 mg/kg, ip. It counts as functional. As to conditions: route intraperitoneal. The method in brief: as §1
In series [5] the test system is P388. Briefly: Antitumor activity against mouse P388 cells allografted in mouse at 18.8 mg/kg, ip. The format is functional. To be noted: route intraperitoneal. The method, boiled down: as §1
Series [6] relates to P388. Put plainly: Antitumor activity against mouse P388 cells allografted in mouse at 6.25 mg/kg, ip. The format is functional. As to conditions: route intraperitoneal. The method, boiled down: as §1
Series [7] concerns P388. Briefly: Antitumor activity against mouse P388 cells allografted in mouse at 6 mg/kg, ip. The format is functional. As to conditions: route intraperitoneal. The method, boiled down:
as §1

Series [8] has as its system P388. Put plainly: Antitumor activity against mouse P388 cells allografted in mouse at 9 mg/kg, ip. As to conditions: route intraperitoneal. It counts as functional. The method, boiled down: as §1
Series [9] concerns P388. Briefly: Antitumor activity against mouse P388 cells allografted in mouse at 100 mg/kg, ip. It counts as functional. As to conditions: route intraperitoneal. The method, boiled down: as §1
Series [10] concerns Mus musculus. Briefly: Toxicity in mouse P388 cells allografted mouse at 25 mg/kg, ip. The format is organism-based. Set-up: dose 25 mg/kg, route intraperitoneal. To be noted: in vivo.

In turn, `O.O=C1c2cccc([N+](=O)[O-])c2C(=O)N1CC[P+](c1ccccc1)(c1ccccc1)c1ccccc1.[Br-]` had a T/C in series [1] of 109%.

On to `O.O=C1c2ccc([N+](=O)[O-])cc2C(=O)N1CC[P+](c1ccccc1)(c1ccccc1)c1ccccc1.[Br-]`, for which the T/C in series [2] is on record as 107%.

In turn, `Cc1cccc2c1C(=O)N(CC[P+](c1ccccc1)(c1ccccc1)c1ccccc1)C2=O.[Br-]` registered a T/C in [3] (dose 3.13 mg/kg) of 140%.

In turn, `O.O=C1c2ccccc2C(=O)N1CCC[P+](c1ccccc1)(c1ccccc1)c1ccccc1.[Br-]` came in with a T/C in series [4] of 151%.

`N#CCC[P+](CCC#N)(CCC#N)CCN1C(=O)c2ccccc2C1=O.O.[Br-]` came in with a T/C in series [2] of 117%.

For the molecule `O.O=C1c2ccccc2C(=O)N1C[P+](c1ccccc1)(c1ccccc1)c1ccccc1.[Br-]`, in series [5], the T/C is 136%.

`[Br-].c1ccc([P+](CCN2Cc3ccccc3C2)(c2ccccc2)c2ccccc2)cc1`: the T/C in [3] (dose 6.25 mg/kg, in the assay text read “at 6.25 mg/kg” for “at 3.13 mg/kg”) stood at 114%; in series [6], 114%.

For the molecule `COc1ccc([P+](CCN2C(=O)c3ccccc3C2=O)(c2ccc(OC)cc2)c2ccc(OC)cc2)cc1.O.[Br-]`, the T/C in [7] stood at 134%.

`O=C1c2ccccc2C(=O)N1CC[P+](c1ccccc1)(c1ccccc1)c1ccccc1.[Br-]` yielded a T/C in [4] of 160%.

The molecule `O.O=C1c2ccccc2C(=O)N1CC[P+](c1ccc(Cl)cc1)(c1ccc(Cl)cc1)c1ccc(Cl)cc1.[Br-]` registered a T/C in series [6] of 110%.

`O=C1c2ccccc2C(=O)N1CCP(=O)(c1ccccc1)c1ccccc1` displayed a T/C in series [2] of 106%.

In [8], `O=C1c2ccccc2C(=O)N1CCCC[P+](c1ccccc1)(c1ccccc1)c1ccccc1.[Br-]` displayed a T/C of 121%.

In turn, `Cc1ccc2c(c1)C(=O)N(CC[P+](c1ccccc1)(c1ccccc1)c1ccccc1)C2=O.[Br-]` gave a T/C in series [6] of 139%.

As for `Cc1ccc([P+](CCN2C(=O)c3ccccc3C2=O)(c2ccc(C)cc2)c2ccc(C)cc2)cc1.O.[Br-]`, the T/C in series [6] is reported as 134%.

In series [6], `O.O=C1c2ccccc2C(=O)N1CC[P+](c1ccccc1)(c1ccccc1)c1ccccc1.[Cl-]` yielded a T/C of 133%.

On to `O.O=C1C2CC=CCC2C(=O)N1CC[P+](c1ccccc1)(c1ccccc1)c1ccccc1.[Br-]` (stereo unspecified), for which the T/C in series [2] is 115%.

As to `O=C1C=CC(=O)N1CC[P+](c1ccccc1)(c1ccccc1)c1ccccc1.[Br-]`, the T/C in series [2] is on record as 120%.

As for `Br.O.[Br-].c1ccc([P+](CCN2Cc3ccccc3C2)(c2ccccc2)c2ccccc2)cc1`, the T/C in series [6] is 118%.

On to `CCCC[P+](CCCC)(CCCC)CCN1C(=O)c2ccccc2C1=O.O.[Br-]`, for which the T/C in series [9] was found to be 116%.

`O=C1c2ccccc2C(=O)N1CC[P+](C1CCCCC1)(C1CCCCC1)C1CCCCC1.[Br-]` displayed a T/C in series [2] of 118%.

For the molecule `O.O=c1c2cc3c(=O)n(CC[P+](c4ccccc4)(c4ccccc4)c4ccccc4)c(=O)c3cc2c(=O)n1CC[P+](c1ccccc1)(c1ccccc1)c1ccccc1.[Br-].[Br-]`, in series [2], the T/C is 18%. In addition, in [10], the Activity entry was “Toxic”.

Take `O=C1c2ccccc2C(=O)N1CC[P+](Cc1ccccc1)(Cc1ccccc1)Cc1ccccc1.[Br-]`: the T/C in series [2] was determined as 112%.

Consider `BrCC[P+](c1ccccc1)(c1ccccc1)c1ccccc1.[Br-]`, for which the T/C in series [3] (dose 3.13 mg/kg) came out at 127%.

Consider `COCC[P+](c1ccccc1)(c1ccccc1)c1ccccc1.[Br-]`, for which the T/C in series [4] is 123%.

(Values after ChEMBL document CHEMBL3244315, “Synthesis and antitumor properties of some isoindolylalkylphosphonium salts” (J Med Chem, 1978).)
